Drawing on ChEMBL document CHEMBL4266007, “Synthesis and Biological Evaluation of an Indazole-Based Selective Protein Arginine Deiminase 4 (PAD4) Inhibitor” (ACS Med Chem Lett, 2018), this text covers Ratio, inhibition and IC50 for ten molecules.

Each structure is given as a SMILES string. The source made the active and inactive calls. The rule behind the calls is not given here.

For assay [1], the species on record is Homo sapiens. Put plainly: Ratio of Kinact/Ki for PAD3 (unknown origin) to Kinact/Ki for PAD4 (unknown origin).
The species entered for assay [2] is Homo sapiens. Put plainly: Ratio of Kinact/Ki for PAD3 (unknown origin) to Kinact/Ki for PAD2 (unknown origin).
Assay [3] is filed under the species Homo sapiens. Put plainly: Ratio of Kinact/Ki for PAD3 (unknown origin) to Kinact/Ki for PAD1 (unknown origin).
Assay [4] concerns the target T1, Protein-arginine deiminase type-4 (Homo sapiens, UniProt Q9UM07). Put plainly: Inhibition of PAD4 in human HL60 cells assessed as reduction in A23187-induced citrullinated H4 level at 5 to 10 uM preincubated for 15 mins followed by A23187 addition measured after 15 mins by Western blot analysis. The class given is cell-based. A digest of the protocol: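 HL-60 cells differentiated into mature granulocytes, which express PAD4, then stimulated with a calcium ionophore to trigger histone H4 citrullination. Cell lysates were analysed by Western blot using an anti-citrulline histone H4 antibody.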
In general terms: A western blot detects proteins with antibodies after separation by electrophoresis.

Assay [5] is filed under the species Homo sapiens. Kind of assay: Ratio of Kinact/Ki for PAD1 (unknown origin) to Kinact/Ki for PAD4 (unknown origin).
For assay [6], the species on record is Homo sapiens. Kind of assay: Ratio of Kinact/Ki for PAD1 (unknown origin) to Kinact/Ki for PAD2 (unknown origin).
For assay [7], the species on record is Homo sapiens. Kind of assay: Ratio of Kinact/Ki for PAD1 (unknown origin) to Kinact/Ki for PAD3 (unknown origin).
Assay [8] is filed under the species Homo sapiens. Kind of assay: Ratio of Kinact/Ki for PAD4 (unknown origin) to Kinact/Ki for PAD3 (unknown origin).
Assay [9] is filed under the species Homo sapiens. Kind of assay: Ratio of Kinact/Ki for PAD2 (unknown origin) to Kinact/Ki for PAD3 (unknown origin).
The species named for assay [10] is Homo sapiens. Put plainly: Ratio of Kinact/Ki for PAD2 (unknown origin) to Kinact/Ki for PAD1 (unknown origin).
Assay [11] is filed under the species Homo sapiens. Kind of assay: Ratio of Kinact/Ki for PAD2 (unknown origin) to Kinact/Ki for PAD4 (unknown origin).
Assay [12] is filed under the species Homo sapiens. Kind of assay: Ratio of Kinact/Ki for PAD4 (unknown origin) to Kinact/Ki for PAD1 (unknown origin).
For assay [13], the species on record is Homo sapiens. Put plainly: Ratio of Kinact/Ki for PAD4 (unknown origin) to Kinact/Ki for PAD2 (unknown origin).
In assay [14] the target is T1, Protein-arginine deiminase type-4. Kind of assay: Inhibition of PAD4 (unknown origin) preincubated for 15 mins followed by BAEE addition measured after 15 mins by spectrophotometric method.

T1 sequence (Q9UM07 whole entry): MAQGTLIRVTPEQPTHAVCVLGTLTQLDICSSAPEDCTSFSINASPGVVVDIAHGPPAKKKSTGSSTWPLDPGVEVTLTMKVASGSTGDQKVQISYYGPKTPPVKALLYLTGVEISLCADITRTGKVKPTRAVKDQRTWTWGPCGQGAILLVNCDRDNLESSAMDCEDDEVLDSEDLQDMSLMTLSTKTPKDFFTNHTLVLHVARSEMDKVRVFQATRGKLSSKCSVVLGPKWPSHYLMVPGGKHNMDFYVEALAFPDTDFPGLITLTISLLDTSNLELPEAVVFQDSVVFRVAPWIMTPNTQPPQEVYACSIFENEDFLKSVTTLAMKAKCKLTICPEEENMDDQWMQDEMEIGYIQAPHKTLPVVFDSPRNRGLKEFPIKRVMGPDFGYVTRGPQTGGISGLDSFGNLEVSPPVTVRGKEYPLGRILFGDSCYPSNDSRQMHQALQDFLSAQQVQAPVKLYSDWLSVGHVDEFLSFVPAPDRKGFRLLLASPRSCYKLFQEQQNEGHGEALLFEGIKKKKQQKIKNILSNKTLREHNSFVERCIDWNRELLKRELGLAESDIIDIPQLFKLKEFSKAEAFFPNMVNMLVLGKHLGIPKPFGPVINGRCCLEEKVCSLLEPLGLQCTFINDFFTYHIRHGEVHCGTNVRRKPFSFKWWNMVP

As for `N=C(CCl)NCCCC1NC(=O)N(Cc2ccc(-c3ccccc3Cl)cc2)C1=O` (racemic), the Ratio in [1], in assay [2] and in assay [3] was greater than 10 each time.

`N=C(CCl)NCCC[C@H](NC(=O)c1ccccc1)C(N)=O`: in assay [4], the inhibition entry is “Active”.

For the molecule `CC(C)(C)n1nnc([C@H](CCCNC(=N)CCl)NC(=O)c2cccc(C(=O)O)c2)n1`, the Ratio in assay [5], in assay [6] and in [7] was greater than 3 each time.

For `N=C(CCl)NCCCc1nn(CC2CCCC2)c2ccc(Cl)cc12`, the Ratio in [8] is 1.6.

Turning to `N=C(CCl)NCCCc1nn(CC2CCCC2)c2cc(Cl)ccc12`, the Ratio in [8] came out at 2.

As to `CCN1Cc2ccc(C(=O)N[C@@H](CCCNC(=N)CF)c3nc4c(OC)cccc4n3C)cc2C1=O`, the Ratio in [9], in assay [10] and in assay [11] was greater than 5 throughout.

For the molecule `N=C(CCl)NCCCc1nn(CC2CCCC2)c2cc(Cl)c(Cl)c(Cl)c12`, the Ratio stood at 11 in assay [8], 2700 in assay [12] and 58 in assay [13]. Also, the inhibition entry in assay [4] is “Active”.

For the molecule `N=C(CCl)NCCCc1nn(CC2CCCC2)c2cc(Cl)cc(Cl)c12`, the Ratio stood at 7.5 in assay [8], 3300 in [12] and 72 in assay [13].

Regarding `N=C(CCl)NCCCc1nn(CC2CCCC2)c2cccc(Cl)c12`, the Ratio in [8] came out at 1.3.

For orientation: IC50 means the concentration that gives 50% inhibition. For `Cn1cc(CCCNC(=N)CCl)c2ccccc21`, the IC50 in [14] was 190 µM.
